Activity calls are given as the source filed them. The calls are words filed in the database; no cut-off is given here.
Tests used:
MDA-MB-231 [1] = experiment: Drug uptake in human MDA-MB-231 cell cytoplasm at 10 uM after 1 hr using propidium iodide staining by two-photon confocal microscopy; format: ADME, cell-based; conditions: mda-mb-231, 1 h
Procedure, shortened: (§1)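 Cells (5 × 10^5) were treated with 10 µM compound for 1 h, PBS-washed and fixed in 4% formaldehyde. Nuclei were stained with propidium iodide for 5 min before mounting. Imaging used two-photon confocal microscopy, 63× oil, excitation 720 nm, emission 480–520 nm, with DIC for morphology.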

MDA-MB-231 [2] = experiment: Cell cycle arrest in human MDA-MB-231 cells assessed as accumulation at sup G1 phase at 5 to 10 uM after 24 hrs using propidium iodide staining by flow cytometry; format: functional, cell-based
Procedure, shortened: (§2)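 Asynchronous cells were treated with 5 or 10 µM compound or DMSO for 24 h (also 16 and 40 h). They were trypsinized, washed in PBS and fixed/permeabilized in 70% ethanol. Staining was with RNase and propidium iodide for 30 min in the dark at room temperature, followed by flow cytometry. Phase percentages are given minus DMSO control; mean of triplicates.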

MDA-MB-231 [3] = experiment: Induction of apoptosis in human MDA-MB-231 cells assessed as decrease in cell number at 10 uM after 48 hrs using propidium iodide staining by confocal microscopic analysis; format: functional, cell-based
[4] = target: T1, Cyclin-dependent kinase 5/CDK5 activator 1 (Homo sapiens) (UniProt Q00535+Q15078); conditions: at 0.1 µM
MCF7 [5] = experiment: Ratio of IC50 for human CL 10.3 cells expressing p-glycoprotein to IC50 for human MCF7 cells; format: functional
Procedure, shortened: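 MCF-7 and its P-glycoprotein-overexpressing MDR subline CL 10.3 were grown in DMEM with 10% heat-inactivated FBS. Compounds in DMSO were serially diluted in medium and given to cells for 72 h. Read-out was WST-1 reduction (450 nm, 630 nm reference). IC50 interpolated from log concentration versus fraction surviving; mean (SEM) of triplicates. Ratio is CL 10.3 IC50 over MCF-7 IC50.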

MCF7 [6] = experiment: Induction of apoptosis in human MCF7 cells assessed as early apoptotic cells at 10 uM after 24 hrs using annexinV-propidium iodide staining by flow cytometry (reference value: 4.24%); format: functional
MCF7 [7] = experiment: Drug uptake in human MCF7 cell cytoplasm at 10 uM after 3 to 24 hrs using propidium iodide staining by two-photon confocal microscopy; format: ADME, cell-based; conditions: mcf7, 10 µM
MDA-MB-231 [8] = experiment: Induction of apoptosis in human MDA-MB-231 cells assessed as reduction of cdc2 phosphorylation at T161 catalytic site at 10 uM by Western blot analysis; format: functional, cell-based; conditions: TDE = time-dependent effect
Procedure, shortened: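 MDA-MB-231 cells were treated with 10 µM compound for 1, 3, 6, 12 and 24 h and lysed. Equal protein was resolved by 10% SDS–PAGE and immunoblotted for phospho-cdc2 (T161, Y15), cdc2 and cyclin B, with actin as loading standard and ECL detection.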

[9] = target: CDK9/cyclin T1 (Homo sapiens) (UniProt O60563+P50750); experiment: Inhibition of at human CDK9/cyclin T1 at 0.1 uM after 40 mins relative to control; format: protein-complex assay
Procedure, shortened: (§3)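 Radiometric screen at 100 nM compound against purified human CDK/cyclin (5–10 mU). Incubation 40 min at room temperature, stopped with phosphoric acid. Read by filtermat scintillation. Activity expressed as % of control, N = 2.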

MDA-MB-231 [10] = experiment: Cell cycle arrest in human MDA-MB-231 cells assessed as accumulation at G2/M phase treated at 10 uM for 24 hrs measured after drug washout following 48 hrs growth recovery using propidium iodide staining by flow cytometry; format: functional, cell-based
Procedure, shortened: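 Exponentially growing cells exposed 24 h, then held a further 48 h in compound-free medium. Cells trypsinized, pelleted, PBS-washed, permeabilized in 70% ethanol, stained 30 min in the dark at room temperature with PI plus RNase, and analysed by flow cytometry. Phase percentages given after subtracting untreated control. Mean of triplicate experiments.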

Homo sapiens = species on record: Homo sapiens; experiment: Binding affinity to human breast cancer tissue at 10 uM after 1 hr by two-photon confocal microscopic analysis; format: functional
Procedure, shortened: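 Breast cancer tissue sections were dewaxed and rehydrated, then given epitope retrieval for 20 min at 100 °C. They were blocked with goat serum, exposed to 10 µM compound or dansyl ethylenediamine control for 1 h at room temperature, washed and mounted. Dansyl fluorescence was imaged.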

MCF7 [11] = experiment: Drug uptake in human MCF7 cell cytoplasm at 10 uM after 1 hr using propidium iodide staining by two-photon confocal microscopy; format: ADME, cell-based; conditions: mcf7, 1 h; procedure, shortened: as §1
MCF7 [12] = experiment: Cell cycle arrest in human MCF7 cells assessed as accumulation at G2/M phase at 5 to 10 uM after 16 to 40 hrs using propidium iodide staining by flow cytometry; format: functional, cell-based; procedure, shortened: as §2
[13] = target: T1, Cyclin-dependent kinase 5/CDK5 activator 1 (Homo sapiens); conditions: at 0.1 µM; remark: listed apart in the source
[14] = target: CDK3/cyclin E (Homo sapiens) (UniProt P24864+O96020+Q00526); experiment: Inhibition of human CDK3/cyclin E at 0.1 uM after 40 mins relative to control; format: protein-complex assay; procedure, shortened: as §3
MDA-MB-231 [15] = experiment: Induction of apoptosis in human MDA-MB-231 cells assessed as decrease in caspase 7 protein level at 10 uM after 48 hrs by Western blotting; format: functional, cell-based
MDA-MB-231 [16] = experiment: Antiproliferative activity against estrogen receptor-deficient human MDA-MB-231 cells after 48 hrs by WST-1 assay; format: functional, cell-based; conditions: MDA-MB-231, 48 h
Procedure, shortened: (§4)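 Cells seeded at 3000/well in DMEM with 10% FBS and left 24 h. Compounds in DMSO were serially diluted in medium (1–100 µM) and added in triplicate. WST-1 was read 48 h after addition: 2–3 h incubation, absorbance at 450 nm with 630 nm reference. IC50 interpolated from log concentration versus fraction surviving; mean (SEM) of triplicate experiments.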

MDA-MB-231 [17] = experiment: Induction of apoptosis in human MDA-MB-231 cells assessed as induction of PARP cleavage at 10 uM after 48 hrs by Western blotting; format: functional, cell-based
Procedure, shortened: (§5)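 MDA-MB-231 cells were treated with vehicle or 10 µM compound for 48 h (and 72 h). Lysates were cleared and protein measured by BCA. Equal protein was run on 10% SDS–PAGE and transferred to PVDF, blocked in 5% milk overnight, and probed 2 h with anti-Bcl-2, Bax or PARP. HRP secondary was applied for 1 h, with ECL detection.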

MCF7 [18] = experiment: Induction of apoptosis in human MCF7 cells assessed as viable cells at 10 uM after 24 hrs using annexinV-propidium iodide staining by flow cytometry (reference value: 70.32%); format: functional; conditions: MCF7, 24 h, read-out: Activity
MDA-MB-231 [19] = experiment: Induction of apoptosis in human MDA-MB-231 cells assessed as decrease in Bcl2 protein level at 10 uM after 48 hrs by Western blotting; format: functional, cell-based; procedure, shortened: as §5
MDA-MB-231 [20] = experiment: Cell cycle arrest in human MDA-MB-231 cells assessed as accumulation at G2/M phase at 5 to 10 uM after 16 to 40 hrs using propidium iodide staining by flow cytometry; format: functional, cell-based; procedure, shortened: as §2
MDA-MB-231 [21] = experiment: Induction of apoptosis in human MDA-MB-231 cells assessed as increase in Bax protein level at 10 uM after 48 hrs by Western blotting; format: functional, cell-based; procedure, shortened: as §5
MDA-MB-231 [22] = experiment: Induction of apoptosis in human MDA-MB-231 cells assessed as decrease in caspase 3 protein level at 10 uM after 48 hrs by Western blotting; format: functional, cell-based
MCF7 [23] = experiment: Antiproliferative activity against human MCF7 cells expressing estrogen receptor after 48 hrs by WST-1 assay; format: functional, cell-based; conditions: MCF7, 48 h; procedure, shortened: as §4

T1 sequence (Q00535 whole entry): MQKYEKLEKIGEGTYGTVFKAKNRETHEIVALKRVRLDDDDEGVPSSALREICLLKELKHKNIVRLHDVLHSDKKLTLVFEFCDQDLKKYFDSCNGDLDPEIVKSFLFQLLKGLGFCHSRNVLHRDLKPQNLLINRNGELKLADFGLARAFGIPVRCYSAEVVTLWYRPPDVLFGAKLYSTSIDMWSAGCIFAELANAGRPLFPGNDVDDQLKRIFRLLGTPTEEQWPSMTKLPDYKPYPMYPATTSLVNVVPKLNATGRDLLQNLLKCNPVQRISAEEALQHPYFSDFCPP
T1 sequence (Q15078 99-307 partner limits assumed): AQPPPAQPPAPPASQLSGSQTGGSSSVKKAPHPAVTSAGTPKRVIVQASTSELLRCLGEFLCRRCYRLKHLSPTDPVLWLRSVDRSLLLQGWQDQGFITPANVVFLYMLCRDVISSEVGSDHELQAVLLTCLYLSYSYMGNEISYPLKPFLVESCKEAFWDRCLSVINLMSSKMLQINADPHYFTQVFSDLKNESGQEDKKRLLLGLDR
CDK3/cyclin E (Homo sapiens), sequence (O96020 whole entry, looked up): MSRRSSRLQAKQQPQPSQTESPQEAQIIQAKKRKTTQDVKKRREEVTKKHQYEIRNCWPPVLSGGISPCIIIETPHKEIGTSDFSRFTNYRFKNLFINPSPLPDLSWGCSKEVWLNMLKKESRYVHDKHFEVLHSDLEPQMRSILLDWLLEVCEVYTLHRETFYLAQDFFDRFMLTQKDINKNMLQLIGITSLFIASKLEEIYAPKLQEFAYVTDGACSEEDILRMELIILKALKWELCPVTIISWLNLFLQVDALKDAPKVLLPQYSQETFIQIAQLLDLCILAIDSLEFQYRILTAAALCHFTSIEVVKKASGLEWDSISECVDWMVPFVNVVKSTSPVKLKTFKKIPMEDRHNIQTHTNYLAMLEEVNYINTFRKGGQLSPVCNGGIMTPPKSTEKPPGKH
CDK3/cyclin E (Homo sapiens), sequence (P24864 whole entry, looked up): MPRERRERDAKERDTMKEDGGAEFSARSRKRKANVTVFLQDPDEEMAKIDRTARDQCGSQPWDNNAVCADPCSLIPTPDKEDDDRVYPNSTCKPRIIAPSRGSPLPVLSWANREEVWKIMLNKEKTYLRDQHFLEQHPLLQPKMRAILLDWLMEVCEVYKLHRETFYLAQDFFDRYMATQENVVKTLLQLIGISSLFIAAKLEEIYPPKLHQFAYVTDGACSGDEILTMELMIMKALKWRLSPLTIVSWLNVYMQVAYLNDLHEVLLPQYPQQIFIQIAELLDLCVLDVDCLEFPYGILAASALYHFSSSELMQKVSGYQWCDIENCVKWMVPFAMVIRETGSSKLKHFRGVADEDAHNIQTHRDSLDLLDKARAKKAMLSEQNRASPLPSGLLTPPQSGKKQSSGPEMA
CDK3/cyclin E (Homo sapiens), sequence (Q00526 whole entry, looked up): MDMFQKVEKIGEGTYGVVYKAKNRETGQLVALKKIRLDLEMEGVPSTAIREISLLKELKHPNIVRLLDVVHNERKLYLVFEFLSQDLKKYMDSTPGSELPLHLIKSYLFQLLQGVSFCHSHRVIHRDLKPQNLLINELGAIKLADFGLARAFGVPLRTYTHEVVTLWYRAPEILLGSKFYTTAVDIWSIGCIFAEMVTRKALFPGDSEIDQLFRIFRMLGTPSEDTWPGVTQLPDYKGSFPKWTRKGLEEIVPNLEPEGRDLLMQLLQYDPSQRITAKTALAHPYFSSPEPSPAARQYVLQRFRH

## CC(C)[C@H](CO)Nc1nc(Nc2ccc(C(=O)NCCNS(=O)(=O)c3cccc4c(N(C)C)cccc34)c(Cl)c2)c2ncn(C(C)C)c2n1
MDA-MB-231 [1]
  Activity: Active
MDA-MB-231 [2]
  Activity: Active
MDA-MB-231 [3]
  Activity: Active
[4]
  inhibition: 66%
MCF7 [5]
  Ratio IC50: 9.8
MCF7 [6]
  Activity: 10.53%
MCF7 [7]
  Activity: Active
MDA-MB-231 [8]
  inhibition: tde
[9]
  inhibition: 67%
MDA-MB-231 [10]
  Activity: Active
Homo sapiens
  Activity: Active
MCF7 [11]
  Activity: Active
MCF7 [12]
  Activity: Active
[13]
  inhibition: 75%
[14]
  inhibition: 65%
MDA-MB-231 [15]
  Activity: Active
MDA-MB-231 [16]
  IC50: 4.06 µM
MDA-MB-231 [17]
  Activity: Active
MCF7 [18]
  viability at 10 µM: 48.9%
MDA-MB-231 [19]
  Activity: Active
MDA-MB-231 [20]
  Activity: Active
MDA-MB-231 [21]
  Activity: Active
MDA-MB-231 [22]
  Activity: Active
MCF7 [23]
  IC50: 10 µM
